What all share (type): functional
One assay deals with 786-0. The assay is described as follows: Concentration which reduced cell growth to 50 % of level against 786-0 renal cancer line. The following applies: Homo sapiens.
The subject of assay [1] is NCI-H460. The assay is described as follows: compound was tested for concentration which reduced cell growth to 50 % of level against NCI-H460 non -small-cell lung cancer cell line. The note with it: Homo sapiens.
A further assay deals with U-251. Nature of the assay: Concentration which reduced cell growth to 50 % of U251 cancer line. The note with it: Homo sapiens.
For the next assay, the system named is SF-295. Nature of the assay: Concentration which reduced cell growth to 50 % of level against SF-295 CNS cancer line. The note with it: Homo sapiens.
For another assay, the system named is OVCAR-3. The assay is described as follows: Concentration which reduced cell growth to 50 % of level against OVCAR-3 ovarian cancer line. The note with it: Homo sapiens.
In a further assay the test system is HCT-116. The assay is described as follows: Concentration which reduced cell growth to 50 % of level against HCT116 colon cancer cell line. The note with it: Homo sapiens.
Assay [2] deals with Tubulin alpha chain (Sus scrofa) (UniProt P02550). Nature of the assay: Inhibition of colchicine binding and evaluated only when polymerization IC50 <=1 uM. An outline of the steps: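 Electrophoretically homogeneous bovine brain tubulin (1.0 µM) incubated 20 min at 37 °C with 5.0 µM [3H]colchicine and 5.0 µM inhibitor in 1.0 M monosodium glutamate (pH 6.6), 1 mM MgCl2, 0.1 mM GTP, 5% (v/v) DMSO. Mixtures filtered through two stacked DEAE-cellulose filters and washed with water. Bound radioactivity counted by liquid scintillation.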
Sequence of Tubulin alpha chain (Sus scrofa) (P02550 whole entry, looked up): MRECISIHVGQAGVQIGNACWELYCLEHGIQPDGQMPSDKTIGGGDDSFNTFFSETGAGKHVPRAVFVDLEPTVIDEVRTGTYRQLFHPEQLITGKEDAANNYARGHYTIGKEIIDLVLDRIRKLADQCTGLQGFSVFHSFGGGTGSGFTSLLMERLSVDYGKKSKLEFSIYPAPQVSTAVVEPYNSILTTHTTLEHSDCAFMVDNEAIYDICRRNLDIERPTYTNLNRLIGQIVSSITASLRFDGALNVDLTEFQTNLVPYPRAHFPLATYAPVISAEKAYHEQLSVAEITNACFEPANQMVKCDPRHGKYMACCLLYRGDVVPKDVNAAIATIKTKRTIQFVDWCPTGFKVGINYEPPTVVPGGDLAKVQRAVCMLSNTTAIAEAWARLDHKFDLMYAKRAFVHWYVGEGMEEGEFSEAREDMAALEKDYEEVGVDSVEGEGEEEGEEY

Another assay has as its system Tumor Cell line. Nature of the assay: Cytotoxic effect in human tumor cell lines, tested by the National Cancer Institute. The following applies: read-out: Average LogGI50 (converted).
In a further assay the test system is HL-60. The assay is described as follows: Concentration which reduced cell growth to 50 % of level against HL-60 (TB) leukemia cell line. The note with it: Homo sapiens.
Another assay deals with SK-MEL-5. Nature of the assay: Concentration which reduced cell growth to 50 % of level against SK-MEL-5 melanoma cell line. The note with it: Homo sapiens.
The target in a further assay is Tubulin beta chain (Bos taurus, UniProt Q6B856). Nature of the assay: Inhibition of bovine tubulin polymerization.
Sequence of Tubulin beta chain (Q6B856 whole entry): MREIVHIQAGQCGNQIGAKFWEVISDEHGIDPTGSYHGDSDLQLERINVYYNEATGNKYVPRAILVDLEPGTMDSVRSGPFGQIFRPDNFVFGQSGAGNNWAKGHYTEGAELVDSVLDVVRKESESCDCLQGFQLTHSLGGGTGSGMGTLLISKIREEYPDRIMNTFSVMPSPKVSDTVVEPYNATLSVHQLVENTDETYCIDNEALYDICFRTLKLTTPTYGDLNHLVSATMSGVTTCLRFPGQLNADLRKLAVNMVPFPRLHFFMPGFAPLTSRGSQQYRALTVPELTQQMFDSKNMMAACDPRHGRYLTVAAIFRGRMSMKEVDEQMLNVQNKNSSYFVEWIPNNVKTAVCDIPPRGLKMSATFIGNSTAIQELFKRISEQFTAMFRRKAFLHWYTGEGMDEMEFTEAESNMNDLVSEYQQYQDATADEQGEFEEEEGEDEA
For the next assay, the system named is MDA-N. Nature of the assay: Concentration which reduced cell growth to 50 % of level against MDA-N breast cancer line. The following applies: Homo sapiens.
The subject of another assay is PC-3. The assay is described as follows: Concentration which reduced cell growth to 50 % of level against PC-3 prostate cancer line. The following applies: Homo sapiens.
Another assay has as its system MDA-MB-435. The assay is described as follows: Concentration which reduced cell growth to 50 % of level against MDA-MB-435 breast cancer line. The following applies: Homo sapiens.
In assay [3] the test system is NCI-H460. Nature of the assay: Concentration which reduced cell growth to 50 % of level against NCI-H460 non -small-cell lung cancer cell line. The following applies: Homo sapiens.

Consider `COc1cccc(-c2cc(O)c3c(C)cc(C)nc3n2)c1`, for which the GI50 in the assay with 786-0 is 437 nM; in the assay on NCI-H460 [1], 0.447 µM; with U-251 it was 170 nM; with SF-295 it was 417 nM; in the assay on OVCAR-3, 251 nM; in the assay on HCT-116, 407 nM. Moreover, the GI50 is 646 nM in the assay on Tumor Cell line; 174 nM with HL-60; 288 nM with SK-MEL-5; below 10 nM with MDA-N; 309 nM in the assay with PC-3; below 10 nM in the assay with MDA-MB-435. Besides, in assay [2], the inhibition (in general, the drop in the measured response relative to a control, in per cent) stood at 22%. In addition, inhibition against Tubulin beta chain was half-maximal at 0.88 µM (IC50).
`COc1cccc(-c2cc(O)c3cc(C)cnc3n2)c1`: the GI50 in the assay with 786-0 is 37.1 nM; in the assay on U-251 it was 44.7 nM; in the assay on SF-295, 37.1 nM; with OVCAR-3, 41.7 nM; in the assay on HCT-116, 22.4 nM; with Tumor Cell line, 95.5 nM. In addition, the GI50 is 43.6 nM in the assay on NCI-H460 [3]; 19.1 nM with HL-60; 25.7 nM with SK-MEL-5; below 10 nM with MDA-N; 42.7 nM in the assay on PC-3; below 10 nM with MDA-MB-435. Further, the inhibition in assay [2] was determined as 31%. In addition, half-maximal inhibition on Tubulin beta chain (IC50) required 0.8 µM.
Turning to `COc1ccccc1-c1cc(O)c2c(C)ccnc2n1`, the GI50 in the assay with 786-0 was 60300 nM; in the assay on NCI-H460 [1], 24 µM; with U-251, 35500 nM; with SF-295, 23400 nM; in the assay with OVCAR-3, 12900 nM; with HCT-116, 7590 nM. The GI50 was 2820 nM with Tumor Cell line; 20900 nM in the assay on HL-60; 22400 nM with SK-MEL-5; 8320 nM in the assay with MDA-N; 20900 nM in the assay on PC-3; 6460 nM with MDA-MB-435. Also, the IC50 (commonly the point on the concentration scale where inhibition reaches its midpoint) at Tubulin beta chain was found to be 20 µM.
As to `COc1cccc(-c2cc(O)c3cccnc3n2)c1`, the GI50 in the assay on 786-0 was 61.7 nM; in the assay with U-251, 55 nM; in the assay with SF-295, 52.5 nM; in the assay on OVCAR-3 it was 55 nM; in the assay on HCT-116 it was 36.3 nM; in the assay with Tumor Cell line, 135 nM. The GI50 is 91.2 nM with NCI-H460 [3]; 16.2 nM in the assay with HL-60; 53.7 nM in the assay on SK-MEL-5; below 10 nM with MDA-N; 93.3 nM in the assay on PC-3; below 10 nM in the assay on MDA-MB-435. Further, in [2], the inhibition was determined as 27%. This molecule also yielded an IC50 at Tubulin beta chain of 0.96 µM.
For `COc1ccc(-c2cc(O)c3cc(C)cnc3n2)cc1`, the GI50 was 5130 nM with 786-0; 4.07 µM with NCI-H460 [1]; 4170 nM in the assay with U-251; 5250 nM in the assay on SF-295; 2950 nM with OVCAR-3; 4170 nM with HCT-116. The GI50 was 6170 nM in the assay with Tumor Cell line; 2290 nM in the assay on HL-60; 3720 nM in the assay with SK-MEL-5; 1700 nM in the assay on MDA-N; 5370 nM with PC-3; 1820 nM with MDA-MB-435. Moreover, it took 7.7 µM to reach half-maximal inhibition against Tubulin beta chain (IC50).
Take `COc1cccc(-c2cc(=O)c3ccc(C)nc3[nH]2)c1`: the GI50 in the assay on 786-0 is 53.7 nM; in the assay with U-251 it was 53.7 nM; in the assay with SF-295 it was 30.2 nM; in the assay with OVCAR-3, 22.4 nM; in the assay on HCT-116, 46.8 nM; in the assay on Tumor Cell line it was 57.5 nM. Besides, the GI50 in the assay with NCI-H460 [3] was 43.6 nM; in the assay on HL-60, 18.2 nM; with SK-MEL-5, 33.9 nM; in the assay on MDA-N, 11 nM; in the assay on PC-3, 33.1 nM; in the assay on MDA-MB-435 it was below 10 nM. The inhibition in [2] worked out at 29%.
Take `Cc1cc(C)c2c(O)cc(-c3ccc(Cl)cc3)nc2n1`: the GI50 is 21400 nM in the assay with 786-0; 22.4 µM in the assay with NCI-H460 [1]; 30200 nM in the assay on U-251; 16200 nM in the assay on SF-295; 18200 nM in the assay with OVCAR-3; 14800 nM in the assay on HCT-116. Besides, the GI50 in the assay on Tumor Cell line was 19500 nM; in the assay on HL-60, 25100 nM; in the assay with SK-MEL-5, 14100 nM; in the assay with MDA-N, 3630 nM; in the assay with PC-3 it was 6310 nM; in the assay on MDA-MB-435 it was 4070 nM. This molecule also yielded an IC50 against Tubulin beta chain of 32 µM.
`Cc1ccnc2nc(-c3ccc(F)cc3)cc(O)c12`: the GI50 is 33900 nM in the assay on 786-0; 32.4 µM in the assay with NCI-H460 [1]; 36300 nM with U-251; 79400 nM in the assay on SF-295; 56200 nM in the assay with OVCAR-3; 16200 nM with HCT-116. The GI50 in the assay on Tumor Cell line was 38000 nM; with HL-60, 4790 nM; in the assay on SK-MEL-5, 16200 nM; in the assay with MDA-N, 3550 nM; in the assay with PC-3 it was 51300 nM; in the assay with MDA-MB-435 it was 2880 nM. In addition, on Tubulin beta chain, the IC50 was found to be 18 µM.
Consider `COc1ccc(-c2cc(O)c3cccnc3n2)cc1`, for which the GI50 is 56200 nM with 786-0; 53700 nM in the assay with U-251; 64600 nM in the assay on SF-295; 30200 nM with OVCAR-3; 17800 nM with HCT-116; 38000 nM with Tumor Cell line. In addition, the GI50 was 26300 nM in the assay on NCI-H460 [3]; 12900 nM in the assay with HL-60; 34700 nM in the assay with SK-MEL-5; 20900 nM in the assay with MDA-N; 31600 nM in the assay on PC-3; 20000 nM with MDA-MB-435. This molecule also returned a 50% inhibitory concentration (IC50) at Tubulin beta chain above 40 µM.
As for `COc1ccc(-c2cc(O)c3c(C)cc(C)nc3n2)cc1`, the GI50 in the assay on 786-0 was 58900 nM; in the assay on NCI-H460 [1], 40.7 µM; with U-251, 91200 nM; in the assay with SF-295, 42700 nM; in the assay with OVCAR-3 it was 32400 nM; in the assay on HCT-116, 36300 nM. Moreover, the GI50 in the assay with Tumor Cell line is 33100 nM; with HL-60, 15500 nM; in the assay with SK-MEL-5, 17800 nM; in the assay on MDA-N it was 33100 nM; in the assay with PC-3, 24000 nM; with MDA-MB-435, 28800 nM. Further, the 50% inhibitory concentration (IC50) on Tubulin beta chain was above 40 µM.
Consider `COc1cccc(-c2cc(O)c3c(C)ccnc3n2)c1`, for which the GI50 was 51.3 nM in the assay with 786-0; 58.9 nM in the assay on U-251; 28.8 nM in the assay on SF-295; 25.7 nM in the assay with OVCAR-3; 44.7 nM in the assay with HCT-116; 58.9 nM with Tumor Cell line. For the same molecule, the GI50 with NCI-H460 [3] is 47.9 nM; in the assay with HL-60 it was 12.9 nM; in the assay on SK-MEL-5, 22.4 nM; with MDA-N, below 10 nM; in the assay with PC-3 it was 26.3 nM; with MDA-MB-435 it was below 10 nM. The inhibition in [2] worked out at 28%. The molecule further returned an IC50 against Tubulin beta chain of 0.62 µM.
`COc1cc([C@@H]2c3cc4c(cc3[C@H](O)[C@H]3COC(=O)[C@H]23)OCO4)cc(OC)c1OC` [PODOFILOX]: the inhibition in assay [2] is 76%. The GI50 with Tumor Cell line was 28.8 nM.
For the molecule `COc1cccc(-c2cc(O)c3cc(Cl)cnc3n2)c1`, the GI50 in the assay with 786-0 is 427 nM; in the assay on U-251, 200 nM; in the assay with SF-295, 60.3 nM; with OVCAR-3, 490 nM; in the assay with HCT-116 it was 120 nM; with Tumor Cell line, 97.7 nM. The GI50 in the assay with NCI-H460 [3] was 63.1 nM; with HL-60, 26.9 nM; in the assay on SK-MEL-5 it was 126 nM; in the assay on MDA-N, 31.6 nM; in the assay on PC-3, 138 nM; with MDA-MB-435 it was 32.4 nM. Besides, the inhibition in [2] was determined as 35%. This molecule had an IC50 against Tubulin beta chain of 0.73 µM.

The values above are taken from ChEMBL document CHEMBL1130090, “Antitumor agents. 174. 2',3',4',5,6,7-Substituted 2-phenyl-1,8-naphthyridin-4-ones: their synthesis, cytotoxicity, and inhibition of tubulin polymerization” (J Med Chem, 1997).
